Measured values gathered from unrelated publications.
Each line is one published result; the experiments were not run side by side. Converted amounts (≈) assume the structure as drawn.
Organism: Mycobacterium tuberculosis
Observed: microbial growth

Compound | assay | test system | conditions | measurement | result
CC(C)/N=c1\cc2n(-c3ccc(Cl)cc3)c3ccccc3nc-2cc1Nc1ccc(Cl)cc1 | – | – | 7 days | MIC90 | 0.39 µM (≈ 0.185 µg/mL)
O=C1c2ccccc2NC(c2cc([N+](=O)[O-])ccc2O)N1/N=C/c1cc([N+](=O)[O-])ccc1O (centres unmarked) | – | ATCC25177 H37RA | 14 days | MIC | 64 µg/mL
CC(=O)OCOc1ccc2nc3ccc(=O)cc-3oc2c1 | – | – | 7 days | MIC90 | 34 µM
CCOC(=O)C1=C(C)NC(=NNS(=O)(=O)c2ccccc2)NC1c1cn(-c2ccccc2)nc1-c1ccccc1 (centres unmarked) | resazurin | H37RV | – | MIC | 44.6 to 45.8 µM
CCCCOc1ccc2nc3ccc(=O)cc-3oc2c1 | – | – | 7 days | MIC90 | ≤ 10 µM
NNC(=O)c1ccncc1 | resazurin | H37RV | 0.212 µM | inhibition | 44%
CCOC(=O)C1=C(C)NC(=S)NC1c1cn(-c2ccccc2)nc1-c1ccccc1 (centres unmarked) | resazurin | H37RV | – | MIC | 59.7 µM
CSCOc1ccc2nc3ccc(=O)cc-3oc2c1 | – | – | 7 days | MIC90 | 47 µM (≈ 12.8 µg/mL)
COc1c(N2CC3CCCNC3C2)c(F)cc2c(=O)c(C(=O)OCc3cnc([N+](=O)[O-])s3)cn(C3CC3)c12 (centres unmarked) | – | H37RV | – | MIC | 0.25 µM
CC[C@@H](CO)NCCN[C@@H](CC)CO | resazurin | H37RV | – | MIC | 7.64 µM
COc1c(N2CC3CCCN(C(=O)OCc4ccc([N+](=O)[O-])cc4)C3C2)c(F)cc2c(=O)c(C(=O)O)cn(C3CC3)c12 (centres unmarked) | – | H37RV | – | MIC | > 8 µM
O=C(O)c1cn(C2CC2)c2cc(N3CCNCC3)c(F)cc2c1=O | – | ATCC25177 H37RA | 14 days | MIC | 16 µg/mL
CCOC(=O)C1=C(C)NC(=O)NC1c1ccc([N+](=O)[O-])o1 (centres unmarked) | resazurin | H37RV | – | MIC | 20.1 µM
CN[C@@H]1[C@H](O)[C@H](NC)[C@H]2O[C@@]3(O)C(=O)C[C@@H](C)O[C@H]3O[C@@H]2[C@H]1O | broth dilution | H37RV | 7 days | MIC | 100 µg/mL
